Experimental data as given in ChEMBL document CHEMBL1138746, “Indolebutylamines as selective 5-HT(1A) agonists” (J Med Chem, 2004).

How the values were obtained:
[1] = Inhibition of 5-hydroxytryptamine 1D receptor
[2] = Inhibition of 5-hydroxytryptamine 2A receptor
[3] = Inhibition of 5-hydroxytryptamine 2C receptor
[4] = biological target: T1, Adrenergic receptor alpha-1 (Homo sapiens, UniProt P35348+P25100+P35368); assay: Inhibition of Alpha-1 adrenergic receptor; assay type: protein assay
T1 sequence (P35348 whole entry): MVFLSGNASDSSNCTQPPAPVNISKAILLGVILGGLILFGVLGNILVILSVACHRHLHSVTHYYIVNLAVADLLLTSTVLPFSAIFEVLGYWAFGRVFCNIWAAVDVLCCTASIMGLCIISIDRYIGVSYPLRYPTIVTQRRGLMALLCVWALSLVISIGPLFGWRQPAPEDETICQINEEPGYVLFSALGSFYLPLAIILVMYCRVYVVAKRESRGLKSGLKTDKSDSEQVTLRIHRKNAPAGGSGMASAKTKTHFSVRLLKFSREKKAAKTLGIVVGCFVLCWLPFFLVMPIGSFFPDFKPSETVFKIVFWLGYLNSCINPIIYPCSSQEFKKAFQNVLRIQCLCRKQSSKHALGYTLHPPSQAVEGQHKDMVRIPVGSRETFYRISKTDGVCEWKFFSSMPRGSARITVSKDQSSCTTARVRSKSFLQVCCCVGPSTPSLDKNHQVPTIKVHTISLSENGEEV
T1 sequence (P25100 whole entry): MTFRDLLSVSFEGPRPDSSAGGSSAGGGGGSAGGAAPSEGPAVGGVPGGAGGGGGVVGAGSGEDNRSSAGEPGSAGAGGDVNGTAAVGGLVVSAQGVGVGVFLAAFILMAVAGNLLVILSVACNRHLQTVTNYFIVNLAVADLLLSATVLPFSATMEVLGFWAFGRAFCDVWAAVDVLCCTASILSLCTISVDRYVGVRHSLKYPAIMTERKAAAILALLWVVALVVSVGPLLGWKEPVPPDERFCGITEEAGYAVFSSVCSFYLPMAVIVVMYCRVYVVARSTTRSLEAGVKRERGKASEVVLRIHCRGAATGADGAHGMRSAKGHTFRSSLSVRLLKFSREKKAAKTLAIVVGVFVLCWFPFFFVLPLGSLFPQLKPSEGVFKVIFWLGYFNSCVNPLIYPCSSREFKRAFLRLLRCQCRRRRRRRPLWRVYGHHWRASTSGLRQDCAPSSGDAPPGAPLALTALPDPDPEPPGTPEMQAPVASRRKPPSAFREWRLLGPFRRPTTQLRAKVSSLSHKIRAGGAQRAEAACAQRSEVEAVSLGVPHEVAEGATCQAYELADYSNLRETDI
T1 sequence (P35368 whole entry): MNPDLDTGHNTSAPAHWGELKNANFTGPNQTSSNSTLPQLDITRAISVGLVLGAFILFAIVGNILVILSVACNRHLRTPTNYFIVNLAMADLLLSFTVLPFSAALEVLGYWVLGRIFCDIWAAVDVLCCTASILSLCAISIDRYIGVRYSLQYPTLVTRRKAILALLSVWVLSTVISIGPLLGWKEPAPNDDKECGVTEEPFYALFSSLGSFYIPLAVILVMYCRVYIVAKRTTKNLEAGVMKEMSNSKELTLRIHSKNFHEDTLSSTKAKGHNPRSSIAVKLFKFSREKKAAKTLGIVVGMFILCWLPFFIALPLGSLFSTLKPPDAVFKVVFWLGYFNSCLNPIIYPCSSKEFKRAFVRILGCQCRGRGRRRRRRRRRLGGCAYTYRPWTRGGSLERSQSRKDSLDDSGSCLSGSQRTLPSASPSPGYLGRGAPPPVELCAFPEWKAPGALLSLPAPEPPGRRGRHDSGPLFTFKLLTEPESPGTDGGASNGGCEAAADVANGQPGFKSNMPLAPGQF

[5] = biological target: T2, Adrenergic receptor alpha-2 (Homo sapiens, UniProt P08913+P18825+P18089); assay: Inhibition of Alpha-2 adrenergic receptor; assay type: protein assay
T2 sequence (P08913 whole entry): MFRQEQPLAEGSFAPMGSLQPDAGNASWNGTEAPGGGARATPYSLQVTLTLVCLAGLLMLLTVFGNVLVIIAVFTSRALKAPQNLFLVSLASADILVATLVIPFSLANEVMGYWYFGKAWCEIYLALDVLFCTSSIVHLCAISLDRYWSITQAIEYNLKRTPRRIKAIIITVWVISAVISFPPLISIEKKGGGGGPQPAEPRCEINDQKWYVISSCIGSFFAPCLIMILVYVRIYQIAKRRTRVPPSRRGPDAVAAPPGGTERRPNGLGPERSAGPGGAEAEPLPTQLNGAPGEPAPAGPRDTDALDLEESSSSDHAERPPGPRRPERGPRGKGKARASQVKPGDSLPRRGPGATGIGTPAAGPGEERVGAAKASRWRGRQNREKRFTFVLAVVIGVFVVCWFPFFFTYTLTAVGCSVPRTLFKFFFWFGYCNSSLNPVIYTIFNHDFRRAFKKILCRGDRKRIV
T2 sequence (P18825 whole entry): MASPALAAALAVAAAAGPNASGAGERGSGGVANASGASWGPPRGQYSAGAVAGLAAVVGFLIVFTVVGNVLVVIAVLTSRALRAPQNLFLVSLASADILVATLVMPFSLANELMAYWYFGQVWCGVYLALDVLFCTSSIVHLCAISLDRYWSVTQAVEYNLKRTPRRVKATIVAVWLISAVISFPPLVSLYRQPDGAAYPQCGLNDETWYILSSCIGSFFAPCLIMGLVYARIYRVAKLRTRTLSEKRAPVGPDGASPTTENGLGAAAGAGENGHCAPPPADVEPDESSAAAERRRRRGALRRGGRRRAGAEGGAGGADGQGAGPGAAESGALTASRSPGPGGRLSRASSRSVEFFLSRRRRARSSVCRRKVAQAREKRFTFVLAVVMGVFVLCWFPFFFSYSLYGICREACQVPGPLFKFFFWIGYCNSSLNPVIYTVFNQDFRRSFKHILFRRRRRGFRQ
T2 sequence (P18089 whole entry): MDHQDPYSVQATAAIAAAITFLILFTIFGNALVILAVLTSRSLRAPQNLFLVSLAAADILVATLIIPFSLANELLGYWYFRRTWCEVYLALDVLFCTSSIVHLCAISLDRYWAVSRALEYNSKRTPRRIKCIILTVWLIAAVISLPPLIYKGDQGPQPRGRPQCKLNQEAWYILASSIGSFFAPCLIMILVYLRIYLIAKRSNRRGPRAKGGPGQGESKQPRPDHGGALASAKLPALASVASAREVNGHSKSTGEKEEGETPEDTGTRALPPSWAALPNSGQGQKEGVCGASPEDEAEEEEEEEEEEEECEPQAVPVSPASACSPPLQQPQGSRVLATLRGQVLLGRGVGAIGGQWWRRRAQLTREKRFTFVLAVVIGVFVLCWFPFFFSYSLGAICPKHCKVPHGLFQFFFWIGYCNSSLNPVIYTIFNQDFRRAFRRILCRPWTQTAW

D(2) dopamine receptor = D(2) dopamine receptor (Rattus norvegicus, UniProt P61169); assay: Displacement of [3H]spiperone from dopamine D2 receptor of rat striatal membranes; assay type: cell membranes, Membrane
Method in brief: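 Rat striatal membranes (0.3–1.0 mg protein/mL) were incubated with 0.1 nM [3H]spiperone in Tris-HCl buffer (pH 7.1) containing 120 mmol/L NaCl, 5 mmol/L KCl, 1 mmol/L CaCl2, 1 mmol/L MgCl2 and 0.1% ascorbic acid, at 37 °C for 15 min. Bound ligand was separated by filtration with three ice-cold washes. Nonspecific binding was defined with 1 mmol/L (+)-butaclamol. IC50 (50% inhibition of binding) came from 5–10 concentrations, each in triplicate.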

[6] = Inhibition of Histamine H1 receptor
[7] = biological target: T3, 5-hydroxytryptamine receptor 1A (Rattus norvegicus, UniProt P19327); assay: Inhibition of 8-OH DPAT bindign to rat hydroxytryptamine 1A receptor in hippocampal membranes
T3 sequence (P19327 whole entry): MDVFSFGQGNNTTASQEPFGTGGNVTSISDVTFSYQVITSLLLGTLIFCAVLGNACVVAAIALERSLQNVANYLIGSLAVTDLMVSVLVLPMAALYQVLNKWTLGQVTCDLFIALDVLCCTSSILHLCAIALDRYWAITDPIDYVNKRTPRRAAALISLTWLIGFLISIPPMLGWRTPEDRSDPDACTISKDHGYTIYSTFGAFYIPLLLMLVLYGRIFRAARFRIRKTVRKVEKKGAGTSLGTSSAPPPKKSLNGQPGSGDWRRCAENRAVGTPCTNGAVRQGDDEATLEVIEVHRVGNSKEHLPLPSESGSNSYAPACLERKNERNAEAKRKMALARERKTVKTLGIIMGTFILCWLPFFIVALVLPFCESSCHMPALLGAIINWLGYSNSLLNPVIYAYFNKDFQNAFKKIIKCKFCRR

[8] = Inhibition of hydroxytryptamine 2C receptor
[9] = biological target: 5-hydroxytryptamine receptor 1A (Homo sapiens) (UniProt P08908); assay: Effective dose against 5-HT1a receptor
[10] = biological target: 5-hydroxytryptamine receptor 1A (Homo sapiens) (UniProt P08908); assay: Effective dose against 5-hydroxytryptamine 1A receptor

Chain of D(2) dopamine receptor (P61169 whole entry): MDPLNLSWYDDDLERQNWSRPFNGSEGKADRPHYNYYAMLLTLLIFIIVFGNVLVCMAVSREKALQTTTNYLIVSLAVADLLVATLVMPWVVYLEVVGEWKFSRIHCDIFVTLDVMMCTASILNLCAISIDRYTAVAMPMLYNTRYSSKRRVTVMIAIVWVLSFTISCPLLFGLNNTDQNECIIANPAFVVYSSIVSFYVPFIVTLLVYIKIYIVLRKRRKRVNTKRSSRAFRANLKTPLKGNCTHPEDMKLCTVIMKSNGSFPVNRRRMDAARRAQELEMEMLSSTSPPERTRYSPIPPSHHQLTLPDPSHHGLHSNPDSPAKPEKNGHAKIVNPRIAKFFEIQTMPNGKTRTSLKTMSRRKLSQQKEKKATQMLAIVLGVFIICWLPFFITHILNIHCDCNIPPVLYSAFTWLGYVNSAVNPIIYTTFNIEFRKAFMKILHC
Chain of 5-hydroxytryptamine receptor 1A (Homo sapiens) (P08908 whole entry, looked up): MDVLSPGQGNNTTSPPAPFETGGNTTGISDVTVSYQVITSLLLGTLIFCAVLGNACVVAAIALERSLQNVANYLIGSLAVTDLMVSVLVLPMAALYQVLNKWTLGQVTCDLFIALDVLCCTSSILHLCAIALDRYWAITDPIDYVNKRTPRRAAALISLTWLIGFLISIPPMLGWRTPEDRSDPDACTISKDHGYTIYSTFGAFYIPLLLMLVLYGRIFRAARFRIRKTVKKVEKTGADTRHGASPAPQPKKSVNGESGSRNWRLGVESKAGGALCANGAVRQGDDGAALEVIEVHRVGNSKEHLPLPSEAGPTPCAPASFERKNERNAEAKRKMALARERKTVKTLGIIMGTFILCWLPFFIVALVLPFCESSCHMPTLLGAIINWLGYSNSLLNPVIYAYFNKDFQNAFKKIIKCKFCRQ

| SMILES | IC50 [1] [nM] | IC50 [2] [nM] | IC50 [3] [nM] | IC50 [4] [nM] | IC50 [5] [nM] | IC50 (D(2) dopamine receptor) [nM] | IC50 [6] [nM] | IC50 [7] [nM] | IC50 [8] [nM] | ED50 [9] [nM] | ED50 [10] [nM] |
| --- | --- | --- | --- | --- | --- | --- | --- | --- | --- | --- | --- |
| COc1ccc(N2CCN(CCCCc3c[nH]c4ccc(C(N)=O)cc34)CC2)cc1 | – | 220 | – | 700 | 2000 | 140 | 1000 | 0.09 | – | – | – |
| COc1ccc(N2CCN(CCCCc3c[nH]c4ccc(OC)cc34)CC2)cc1 | > 10000 | 750 | – | 1000 | 7000 | 420 | 41 | – | 4000 | – | – |
| NC(=O)c1ccc(N2CCN(CCCCc3c[nH]c4ccc(C(N)=O)cc34)CC2)cc1 | – | – | – | – | – | > 850 | – | – | – | 4.7 | – |

Now those with a lower IC50 (D(2) dopamine receptor), led by results:

| IC50 [1] [nM] | IC50 [2] [nM] | IC50 [3] [nM] | IC50 [4] [nM] | IC50 [5] [nM] | IC50 (D(2) dopamine receptor) [nM] | IC50 [6] [nM] | IC50 [7] [nM] | IC50 [8] [nM] | ED50 [9] [nM] | ED50 [10] [nM] | SMILES |
| --- | --- | --- | --- | --- | --- | --- | --- | --- | --- | --- | --- |
| 400 | 240 | 800 | 100 | 900 | 22 | 19 | 0.4 | – | – | – | NC(=O)c1ccc2[nH]cc(CCCCN3CCN(c4ccc5c(c4)OCO5)CC3)c2c1 |
| – | – | – | – | – | 100 | – | 0.5 | – | – | 0.07 | NC(=O)c1ccc2[nH]cc(CCCCN3CCN(c4ccc5c(c4)CCCO5)CC3)c2c1 |
